TRPC4 act – activators of mouse TRPC4 channel, primary screen, Fluo4 calcium, HEK293 TRPC4beta/mu-opioid cells | Short transient receptor potential channel 4 (Mus musculus), Q9QUQ5 | B-score at 10 µM | hit rate 0.49% among 310,000 | Fluo4 calcium fluorescence; hits give high values;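 active means B-score above 5 SD of library B-scores, and initial fluorescence ratio not above library mean plus 5 SD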;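 further: positive B-score marks a calcium rise read as TRPC4 activation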
Target sequence (Q9QUQ5 whole entry, looked up): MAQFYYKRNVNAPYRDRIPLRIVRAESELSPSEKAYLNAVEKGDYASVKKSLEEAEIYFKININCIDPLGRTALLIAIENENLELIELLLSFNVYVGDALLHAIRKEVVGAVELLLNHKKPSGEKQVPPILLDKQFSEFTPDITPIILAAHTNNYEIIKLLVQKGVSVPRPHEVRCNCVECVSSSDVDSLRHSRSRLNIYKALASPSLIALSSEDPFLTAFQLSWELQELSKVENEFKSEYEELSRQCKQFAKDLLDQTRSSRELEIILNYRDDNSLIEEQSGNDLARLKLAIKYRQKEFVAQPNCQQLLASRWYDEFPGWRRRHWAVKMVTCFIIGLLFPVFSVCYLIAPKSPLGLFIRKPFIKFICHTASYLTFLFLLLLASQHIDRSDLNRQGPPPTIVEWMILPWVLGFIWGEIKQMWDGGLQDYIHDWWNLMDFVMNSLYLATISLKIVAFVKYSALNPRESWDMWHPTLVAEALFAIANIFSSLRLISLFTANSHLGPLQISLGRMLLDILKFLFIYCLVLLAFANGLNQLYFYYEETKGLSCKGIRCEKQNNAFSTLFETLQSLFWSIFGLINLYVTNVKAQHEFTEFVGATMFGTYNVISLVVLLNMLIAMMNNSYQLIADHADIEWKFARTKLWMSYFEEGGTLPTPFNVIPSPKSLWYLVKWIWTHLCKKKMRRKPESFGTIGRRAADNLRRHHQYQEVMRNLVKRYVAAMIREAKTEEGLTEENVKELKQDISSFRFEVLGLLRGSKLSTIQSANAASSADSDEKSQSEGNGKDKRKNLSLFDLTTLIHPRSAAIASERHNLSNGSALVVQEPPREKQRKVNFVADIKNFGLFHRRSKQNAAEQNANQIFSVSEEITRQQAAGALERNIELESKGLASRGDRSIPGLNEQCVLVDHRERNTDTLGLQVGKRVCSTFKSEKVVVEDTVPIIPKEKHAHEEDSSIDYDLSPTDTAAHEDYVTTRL
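Test system: HEK293 cells stably co-expressing mouse TRPC4beta and mu-opioid receptor | Schedule: Fluo4 dye loading 45 min at room temperature, 110 s recording | Measured by: Kinetic Fluo4 calcium fluorescence, 5 s baseline at 1 Hz | Evaluation: B score of integrated ratio | Controls: Buffer (low) and maximal DAMGO (high)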
TRPC6 activator – mouse TRPC6 channel activators, primary screen, cell-based, HEK293, membrane potential dye; Short transient receptor potential channel 6 (Mus musculus), Q61143; HEK293-TRPC6 membrane potential dye fluorescence; hits give high values; B-score at 10 µM; hit rate 0.13% among 310,000;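 active means B-score of the integrated fluorescence ratio above library mean plus 3 SD, and starting fluorescence ratio within library mean plus 5 SD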;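 further: higher score means more depolarization so channel activation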
TRPC4 potent – positive allosteric modulators of TRPC4, primary screen, cell-based, mouse TRPC4beta, HEK293 mu-opioid, Fluo-4 calcium; Short transient receptor potential channel 4 (Mus musculus), Q9QUQ5; DAMGO EC20, Fluo-4 Ca2+ flux; hits give high values; B-score at 10 µM; hit rate 0.42% among 310,000; AID 2227, 2009;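 active means B-score of calcium response area above 5 SD of library B-scores, with initial fluorescence ratio within 5 SD of library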;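 further: B-score of integrated fluorescence ratio over time as area under calcium response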
TRPC4 block – inhibitors of mouse TRPC4 channel, primary screen, Fluo4 calcium, HEK293 TRPC4beta/mu-opioid cells | DAMGO-evoked Fluo4 calcium flux; hits give low values | Short transient receptor potential channel 4 (Mus musculus), Q9QUQ5 | hit rate 0.39% among 300,000 | B-score at 10 µM;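 active means B-score over 3 SD under the library average, no early fluorescence shift, positive overall ratio signal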
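System: stable TRPC4beta/mu-opioid receptor HEK293 cells; Dosing: single-point compound dosing; Measured by: Fluo4 Ca2+ flux fluorescence; Read-out basis: per-well B score of integrated baseline-normalized Fluo4 ratio.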
TRPC6 inh – mouse TRPC6 channel inhibitors, primary screen, cell-based, HEK293, membrane potential dye | hit rate 1.1% among 310,000 | Short transient receptor potential channel 6 (Mus musculus), Q61143 | B-score at 10 µM | AID 2553, 2010 | ACh-evoked depolarization; hits give low values;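 active means B-score under library mean minus 3 SD, initial fluorescence not abnormally high, positive integrated signal ratio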;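 further: B-score derived from integrated fluorescence ratio over the kinetic read; more negative B-score means stronger inhibition of depolarization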
TRPC4 sel inh 2 – mouse TRPC4 off-target activity of TRPC6 inhibitors, second screen; shares compounds with TRPC6 inh; HEK293 TRPC4/MOR, membrane potential dye fluorescence; channel activated by saturating DAMGO dose; inhibition, % at 10 µM; hit rate 42% among 920;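 active means compounds whose fluorescence signal differed from control wells by over 3 SD, either direction, in both duplicate plates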
TRPC4 spec – mouse TRPC4 modulation by TRPC6 hits, confirmation, selectivity assay for TRPC6 inhibitor project, cell-based, HEK293 TRPC4/mu-opioid, membrane potential dye; shares compounds with TRPC6 inh; membrane potential fluorescence; activity change, negative = inhibition, % at 10 µM; hit rate 61% among 920; AID 2777, 2010;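 active means rise or fall in signal beyond 3 SD of buffer-only wells in both replicate plates, either sign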;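 further: integrated kinetic ratio of fluorescence range over baseline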
HEK293 MPD ctr 2-1 – nonspecific membrane potential effects, parental HEK293, confirmation, counter-screen for TRPC6 inhibitor project, cell-based, second counter screen; hit rate 31% among 920; signal change vs control, % at 10 µM; shares compounds with TRPC6 inh; parental HEK293 membrane potential dye fluorescence; maximal acetylcholine challenge after compound addition;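 active means membrane potential signal moving either way by over 3 SD of the maximum-effect control, in both duplicate plates, meaning non-specific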
HEK293 MPD ctr-1 – membrane potential modulation in parental HEK293, confirmation, counter-screen for TRPC6 inhibitor project, cell-based. shares compounds with TRPC6 inh. parental HEK293 membrane potential dye fluorescence. membrane potential signal change, % at 10 µM. hit rate 60% among 920. AID 2780, 2010;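 active means membrane potential signal shifting up or down by more than 3 SD of buffer-only wells, on both duplicate plates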
HEK293 MPD ctr-2 – parental HEK293 membrane potential modulation, confirmation, counter-screen for TRPC6 modulator project, cell-based. membrane potential dye fluorescence. shares compounds with TRPC6 inh. membrane potential signal change, % at 10 µM. hit rate 51% among 2,400;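 active means membrane potential signal moves up or down beyond 5 SD from buffer-only wells, on both duplicate plates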
HEK293 MPD ctr 2-2 – second counter-screen for TRPC6 modulators: effect in parental HEK293 cells. hit rate 14% among 2,400. shares compounds with TRPC6 inh. inhibition, % at 10 µM. membrane potential dye fluorescence; after compound, maximal acetylcholine stimulation;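 active means membrane potential signal drops by more than 5 SD from the mean control signal, in both duplicate plates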;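 further: plate controls were acetylcholine ECmax control wells for no effect and buffer only wells for full effect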
TRPC4 ctr mod – TRPC4 modulation by TRPC6 hit compounds, confirmation, selectivity assay for TRPC6 modulator project, cell-based, HEK293 TRPC4/mu-opioid, membrane potential dye, mouse | hit rate 69% among 2,400 | shares compounds with TRPC6 inh | AID 488927, 2010 | membrane potential fluorescence | percent change from control (negative = decrease, positive = increase), % at 10 µM;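 active means membrane potential signal moved up or down beyond 5 SD of buffer control wells, in both duplicate plates, actives on both sides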;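 further: plate controls were assay buffer wells for no effect and DAMGO maximal-effect wells for full effect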
TRPC4/MOR inh 2 – mouse TRPC4 off-target activity of TRPC6 modulators, second screen; shares compounds with TRPC6 inh; HEK293 TRPC4/mu-opioid, membrane potential dye fluorescence; stimulated with maximal-effect DAMGO; inhibition, % at 10 µM; hit rate 55% among 2,400;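 active means drop in membrane potential signal beyond 5 SD of the control wells in both duplicate plates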;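 further: TRPC4 counter screen for TRPC6 hits run under conditions tuned for TRPC6 not TRPC4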
TRPC6 inh conf – mouse TRPC6 channel inhibitors, confirmation, HEK293 cells, membrane potential dye, duplicate. shares compounds with TRPC6 inh. ACh-evoked depolarization. inhibition, % at 10 µM. hit rate 43% among 3,300. AID 488960, 2010;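 active means fluorescence ratio falls more than 5 SD below the full-stimulation control mean, in both duplicate runs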;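 further: integrated fluorescence ratio of peak minus minimum over baseline after agonist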
TRPC6 act confirm – mouse TRPC6 channel activators, confirmation, HEK293 cells, membrane potential dye, duplicate; HEK293-TRPC6 membrane potential dye fluorescence, FDSS; shares compounds with TRPC6 inh; hit rate 11% among 2,800; activation, % at 10 µM;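 active means ratio signal rise beyond 5 SD above unstimulated control wells' mean, seen in both duplicate runs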;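 further: plate controls were buffer EC0 wells for no effect and acetylcholine ECmax response for full effect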
* = called active by the depositor; i = inactive; / = no result given. A selection: hits, their analogues and other compounds. The true share with any hit is near 2.3%.

SMILES | TRPC4 act | TRPC6 activator | TRPC4 potent | TRPC4 block | TRPC6 inh | HEK293 MPD ctr-2 | HEK293 MPD ctr 2-2 | TRPC4 ctr mod | TRPC4/MOR inh 2 | TRPC6 inh conf | TRPC6 act confirm | others
CC(C)(C)c1ccc(S(=O)(=O)N2CCC(N3CCCCC3)CC2)cc1 | i | 20* | i | i | i | 238%* | i | 41%* | 36%* | i | 122%*
Cc1ccc(C(=O)Nc2ccc(N3CCN(C)CC3)cc2)cc1C | i | i | i | i | -6.1* | i | i | -15%* | 44%* | 42%* | i
COc1cccc(-c2cc(C(=O)NCCCn3ccnc3)c3ccccc3n2)c1 | i | i | i | i | i | / | / | / | / | / | /
CN1CCN(/N=C/c2nc(-c3ccccc3)n3ccccc23)CC1 | i | i | i | i | i | / | / | / | / | / | /
S=C(NCCc1ccccn1)Nc1ccccc1Cl | i | i | i | i | i | / | / | / | / | / | /
Nc1c(-c2cccc(Cl)c2)cnn1-c1ccccc1 | i | i | i | i | -7.1* | -124%* | i | -18%* | 76%* | 52%* | i
CCc1ccc(NCc2ccc(OC)c(Cn3ccnc3)c2)cc1 | i | i | i | i | -5.4* | i | i | -10%* | 52%* | 40%* | i
COc1ccc(NC(=O)C(CC(=O)O)Cc2ccc(Cl)cc2)cc1 (stereo unspecified) | i | i | i | i | i | / | / | / | / | / | /
Cc1ccc(CN2C(=O)[C@H]3Cc4c([nH]c5ccccc45)C(C)(C)N3C2=O)cc1 | i | i | i | i | i | / | / | / | / | / | /
COc1cc2c(cc1OC)CN(C(=O)C1CCCN1S(=O)(=O)c1ccc(F)cc1)CC2 (stereo unspecified) | i | i | i | i | i | / | / | / | / | / | /
CCCn1c(=N)c(C(=O)NCC2CCCO2)cc2c(=O)n3cccc(C)c3nc21 (stereo unspecified) | i | i | i | i | i | / | / | / | / | / | /
Cc1ccc2sc(N(CCCN(C)C)C(=O)c3ccc(S(=O)(=O)N4CCc5ccccc5C4)cc3)nc2c1C | i | i | i | i | i | / | / | / | / | / | /
CC(=O)N1c2ccc(S(=O)(=O)NCCC(=O)NCCc3ccc(C)cc3)cc2CC1C (stereo unspecified) | i | i | i | i | i | / | / | / | / | / | /
CN(C)CCOC(=O)C1(c2ccccc2)CCCC1 | i | i | i | i | -9.6* | / | / | / | / | i | / | TRPC4 sel inh 2=i;TRPC4 spec=2.4%*;HEK293 MPD ctr 2-1=19%*;HEK293 MPD ctr-1=5.8%*
CCN(CC)CCCNc1nc2cc(OC)c(OC)cc2c2nc(-c3ccccc3)nn12 | i | i | i | i | i | / | / | / | / | / | /
CCCCCNc1nc(N2CCCC2)c2c(c1C#N)CCN(C)C2 | i | i | i | i | -6.6* | / | / | / | / | 71%* | i | TRPC4 sel inh 2=41%*;TRPC4 spec=-22%*;HEK293 MPD ctr 2-1=i;HEK293 MPD ctr-1=-272%*
CCC(C)n1c(=N)c(C#N)cc2c(=O)n3cc(C)ccc3nc21 (stereo unspecified) | i | i | i | i | -6.9* | i | i | i | i | i | i
COc1ccc(S(=O)(=O)N2CCN(Cc3ccc4c(c3)OCO4)CC2)cc1 | i | i | i | i | i | / | / | / | / | / | /
Cc1cccn2c(=O)c3cc(C(=O)NC4CCCCC4)c(=N)n(Cc4ccc(F)cc4)c3nc12 | i | i | i | i | i | / | / | / | / | / | /
CN(CCCN1c2ccccc2CCc2ccccc21)CC(=O)c1ccc(Cl)cc1 | i | i | i | i | i | / | / | / | / | / | /
CC(=O)Nc1ccc(NC(=O)C(C)Sc2nc3ccccc3c(=O)n2CC2CCCO2)cc1 (stereo unspecified) | i | i | i | i | i | / | / | / | / | / | /
Cc1c(Cl)c([N+](=O)[O-])nn1CCCC(=O)Nc1c(C)n(C)n(-c2ccccc2)c1=O | i | i | i | i | -6.5* | i | i | i | i | i | i
Cc1ccc(NC(=O)C2CC(O)CN2C(=O)OCc2ccccc2)c(C)c1 (stereo unspecified) | i | i | i | i | i | / | / | / | / | / | /
c1ccc(Nc2nc(N3CCCCC3)nc(N3CCNCC3)n2)cc1 | i | i | 30* | i | -5.6* | i | i | 14%* | 58%* | 55%* | /

Source: PubChem
